Measured values: ChEMBL document CHEMBL1799963, “Discovery of novel benzopyranyl tetracycles that act as inhibitors of osteoclastogenesis induced by receptor activator of NF-κB ligand” (J Med Chem, 2010)
Calls of active or inactive are those of the source. The rule behind the calls is not given here.

Legend:
[1] = tested on: RAW264.7; assay: Inhibition of RANKL-induced osteoclastogenesis in mouse RAW264.7 cells assessed as TRAP-positive cells at 10 uM after 1 hr by microplate reader assay; type: functional; parameters: scale not given: the % may be the effect or the level left
Outline: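 RAW264.7 plated at 1 10^3 cells/well in α-MEM/10% FBS with 100 ng/mL RANKL; compound (10 μM) or DMSO vehicle added after 24 h. On day 4, cells fixed (10% formalin 10 min, 95% ethanol 1 min). TRAP activity measured in 50 mM citrate pH 4.6 with 10 mM tartrate and 5 mM p-nitrophenylphosphate for 1 h, stopped with 0.1 N NaOH, A410. Triplicate; 100% = RANKL minus vehicle difference.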

[2] = Cytotoxicity against mouse RAW264.7 cells assessed as cell viability at 30 uM after day 4 by CCK-8 assay; type: cell-based; conditions: read-out: Activity
Outline: (§1)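 RAW264.7 cells exposed to compound at 30 μM final for 1 day or 4 days; viability read by CCK-8 assay.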

[3] = tested on: RAW264.7; assay: Inhibition of RANKL-induced osteoclastogenesis in mouse RAW264.7 cells assessed as decrease in TRAP-positive cells after 1 hr by microplate reader assay; type: functional, cell-based; conditions: RAW264.7, 1 h
Outline: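 RAW264.7 in α-MEM/10% FBS plus 100 ng/mL RANKL; compound or DMSO vehicle added after 24 h, dose-dependent series. On day 4, cells fixed and TRAP activity read as p-nitrophenylphosphate (5 mM) hydrolysis in tartrate-containing citrate buffer pH 4.6, 1 h, NaOH stop, A410. IC50 derived; triplicate.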

[4] = Cytotoxicity against mouse RAW264.7 cells assessed as cell viability at 30 uM after day 1 by CCK-8 assay; type: cell-based; conditions: read-out: Activity; outline: as §1
[5] = tested on: Macrophage; assay: Inhibition of RANKL-induced osteoclastogenesis in BALB/c mouse Bone marrow macrophages assessed as decrease in TRAP-positive cells after 1 hr by microplate reader assay; type: functional, cell-based
Outline: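 BALB/c femur/tibia monocytes grown 1 day with 10 ng/mL M-CSF, then nonadherent cells 3 days with 30 ng/mL M-CSF. Adherent BMMs plated at 3 10^5 cells/well with 100 ng/mL RANKL and 30 ng/mL M-CSF, then given compound dose series. TRAP activity read via p-nitrophenylphosphate hydrolysis (pH 4.6 citrate, tartrate, 1 h, A410). IC50 derived.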

[6] = Inhibition of NFkappa signaling in mouse RAW264.7 cells assessed as reduction in RANKL-induced transcriptional activation on NF-kappaB by luciferase reporter gene assay; type: cell-based
[7] = tested on: RAW264.7; assay: Downregulation of RANKL-induced fra2 mRNA expression in mouse RAW264.7 cells at 10 uM by RT-PCR analysis; type: functional, cell-based
[8] = tested on: RAW264.7; assay: Inhibition of TRAP mRNA expression in mouse RAW264.7 cells at 10 uM by RT-PCR analysis; type: functional, cell-based
[9] = tested on: RAW264.7; assay: Downregulation of RANKL-induced NFATc1 mRNA expression in mouse RAW264.7 cells at 10 uM by RT-PCR analysis; type: functional, cell-based
[10] = tested on: RAW264.7; assay: Inhibition of c-Src mRNA expression in mouse RAW264.7 cells at 10 uM by RT-PCR analysis; type: functional, cell-based
[11] = tested on: RAW264.7; assay: Inhibition of MMP-7 mRNA expression in mouse RAW264.7 cells at 10 uM by RT-PCR analysis; type: functional, cell-based
[12] = tested on: RAW264.7; assay: Inhibition of RANKL-induced ERK phosphorylation in mouse RAW264.7 cells at 10 uM by Western blot analysis; type: cell-based
[13] = tested on: RAW264.7; assay: Downregulation of RANKL-induced c-fos mRNA expression in mouse RAW264.7 cells at 10 uM by RT-PCR analysis; type: functional, cell-based
[14] = Inhibition of NFkappa signaling in mouse RAW264.7 cells assessed as reduction in RANKL-induced transcriptional activation on NF-kappaB at 10 uM by luciferase reporter gene assay; type: cell-based

SMILES: CCCN1CCC2(CC1)Oc1cc(O)ccc1C1C2=CCn2c(=O)n(-c3ccccc3)c(=O)n21 (centres undefined)
- Activity [1]: 99%

SMILES: CC1(C)Oc2cc(O)ccc2C2C1=CCn1c(=O)n(-c3ccc(Br)cc3)c(=O)n12 (centres undefined)
- Activity [1]: 83%

SMILES: O=c1n(-c2ccccc2)c(=O)n2n1CC=C1C2c2ccc(O)cc2OC12CCCC2 (centres undefined)
- viability at 4 day, 30 µM [2]: 46%
- IC50 [3]: 5.09 µM
- viability at 1 day, 30 µM [4]: 77.8%
- IC50 [5]: 6.05 µM
- Activity [1]: 30%

SMILES: CC1(C)Oc2cc(O)ccc2C2C1=CCn1c(=O)n(-c3ccccc3I)c(=O)n12 (centres undefined)
- Activity [1]: 101%

SMILES: Cn1c(=O)n2n(c1=O)C1C(=CC2)C(C)(C)Oc2cc(O)ccc21 (centres undefined)
- Activity [1]: 95%

SMILES: CC1(C)Oc2cc(F)ccc2C2C1=CCn1c(=O)n(-c3ccccc3)c(=O)n12 (centres undefined)
- Activity [1]: 121%

SMILES: CNc1ccc2c(c1)OC(C)(C)C1=CCn3c(=O)n(-c4ccccc4)c(=O)n3C12 (centres undefined)
- Activity [1]: 107%

SMILES: CC1(C)Oc2cc(O)ccc2C2C1=CCn1c(=O)n(C3CCCCC3)c(=O)n12 (centres undefined)
- Activity [1]: 113%

SMILES: COc1ccc2c(c1O)OC(C)(C)C1=CCn3c(=O)n(-c4ccccc4)c(=O)n3C12 (centres undefined)
- IC50 [5]: 22.2 µM
- Activity [1]: 69%

SMILES: CC1(C)Oc2cc(O)ccc2C2C1=CCn1c(=O)n(-c3ccccc3Cl)c(=O)n12 (centres undefined)
- Activity [1]: 95%

SMILES: COc1ccc(-n2c(=O)n3n(c2=O)C2C(=CC3)C(C)(C)Oc3cc(O)ccc32)cc1 (centres undefined)
- Activity [1]: 93%

SMILES: COc1ccc2c(c1)C1C(=CCn3c(=O)n(-c4ccccc4)c(=O)n31)C(C)(C)O2 (centres undefined)
- Activity [1]: 100%

SMILES: CC(=O)N1CCC2(CC1)Oc1cc(O)ccc1C1C2=CCn2c(=O)n(-c3ccccc3)c(=O)n21 (centres undefined)
- Activity [1]: 113%

SMILES: CC1(C)Oc2cc(O)ccc2C2C1=CCn1c(=O)n(Cc3ccccc3)c(=O)n12 (centres undefined)
- Activity [1]: 98%

SMILES: CC1(C)Oc2cc(O)ccc2C2C1=CCn1c(=O)n(-c3ccccc3)c(=O)n12 (centres undefined)
- viability at 4 day, 30 µM [2]: 74%
- inhibition [6]: Dose-dependent effect
- Activity [7]: Active
- inhibition [8]: Active
- IC50 [3]: 7.07 µM
- Activity [9]: Active
- inhibition [10]: Active
- viability at 1 day, 30 µM [4]: 85.9%
- inhibition [11]: Active
- IC50 [5]: 6.13 µM
- inhibition [12]: Active
- Activity [1]: 43%
- Activity [13]: Active

SMILES: CC1(C)Oc2cc(O)ccc2C2C1=CCn1c(=O)n(-c3ccc(F)cc3)c(=O)n12 (centres undefined)
- viability at 4 day, 30 µM [2]: 80.7%
- IC50 [3]: 8.08 µM
- viability at 1 day, 30 µM [4]: 99%
- IC50 [5]: 11.9 µM
- Activity [1]: 68%

SMILES: COc1ccc2c(c1)OC(C)(C)C1=CCn3c(=O)n(-c4ccccc4)c(=O)n3C12 (centres undefined)
- Activity [1]: 108%

SMILES: Cc1ccc(-n2c(=O)n3n(c2=O)C2C(=CC3)C(C)(C)Oc3cc(O)ccc32)cc1 (centres undefined)
- viability at 4 day, 30 µM [2]: 86.9%
- inhibition [6]: Dose-dependent effect
- Activity [7]: Active
- inhibition [8]: Active
- IC50 [3]: 7.97 µM
- Activity [9]: Active
- inhibition [10]: Active
- viability at 1 day, 30 µM [4]: 100%
- inhibition [11]: Active
- IC50 [5]: 7.05 µM
- inhibition [12]: Active
- Activity [1]: 50%
- Activity [13]: Active

SMILES: CC1(C)Oc2ccccc2C2C1=CCn1c(=O)n(-c3ccccc3)c(=O)n12 (centres undefined)
- inhibition [14]: Active
- Activity [7]: inactive
- inhibition [8]: inactive
- Activity [9]: inactive
- inhibition [10]: inactive
- inhibition [11]: inactive
- inhibition [12]: inactive
- Activity [1]: 104%
- Activity [13]: inactive

SMILES: CC1(C)Oc2cc(O)ccc2C2C1=CCn1c(=O)n(-c3cccc([N+](=O)[O-])c3)c(=O)n12 (centres undefined)
- Activity [1]: 105%

SMILES: COc1cc2c(cc1OC)C1C(=CCn3c(=O)n(-c4ccccc4)c(=O)n31)C(C)(C)O2 (centres undefined)
- Activity [1]: 99%

SMILES: CC1(C)Oc2cc(O)ccc2C2C1=CCn1c(=O)n(-c3ccc(C(C)(C)C)cc3)c(=O)n12 (centres undefined)
- viability at 4 day, 30 µM [2]: 73.4%
- IC50 [3]: 6.94 µM
- viability at 1 day, 30 µM [4]: 79.7%
- IC50 [5]: 6.77 µM
- Activity [1]: 53%

SMILES: COc1cccc(-n2c(=O)n3n(c2=O)C2C(=CC3)C(C)(C)Oc3cc(O)ccc32)c1 (centres undefined)
- Activity [1]: 86%

SMILES: CC1(C)Oc2cc(O)ccc2C2C1=CCn1c(=O)n(-c3ccc(Cl)cc3)c(=O)n12 (centres undefined)
- Activity [1]: 112%
